Laboratory results: ChEMBL document CHEMBL1138467, “Indomethacin amides as a novel molecular scaffold for targeting Trypanosoma cruzi sterol 14alpha-demethylase” (J Med Chem, 2009)
Values belong to the compound of their own block, whether it stands above or below them. Calls of active or inactive are those of the source. The calls are words filed in the database; no cut-off is given here.

Tests used:
[1] = biological target: Sterol 14-alpha demethylase (Trypanosoma cruzi (strain CL Brener)) (UniProt Q7Z1V1); experiment: Inhibitory potency at Trypanosoma cruzi CYP51 assessed as molar ratio of drug to enzyme required to slow down the reaction twofold at 1 uM enzyme concentration
Chain of Sterol 14-alpha demethylase (Trypanosoma cruzi (strain CL Brener)) (Q7Z1V1 whole entry, looked up): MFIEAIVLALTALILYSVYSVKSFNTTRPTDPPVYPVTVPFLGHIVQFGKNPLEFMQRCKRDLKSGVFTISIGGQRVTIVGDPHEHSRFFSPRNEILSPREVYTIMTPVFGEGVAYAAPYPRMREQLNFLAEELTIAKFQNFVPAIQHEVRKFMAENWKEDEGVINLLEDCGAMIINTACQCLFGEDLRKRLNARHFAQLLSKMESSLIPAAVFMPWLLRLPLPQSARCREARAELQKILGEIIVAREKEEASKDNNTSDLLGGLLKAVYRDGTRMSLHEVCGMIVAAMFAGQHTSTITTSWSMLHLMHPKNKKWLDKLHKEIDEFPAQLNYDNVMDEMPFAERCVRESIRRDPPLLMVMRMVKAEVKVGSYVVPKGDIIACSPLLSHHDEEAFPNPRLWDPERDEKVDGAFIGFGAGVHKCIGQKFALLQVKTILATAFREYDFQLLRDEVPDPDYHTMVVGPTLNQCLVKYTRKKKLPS
Outline: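 Reconstituted with T. brucei CPR and DLPC (TCCYP51:CPR:DLPC 1:2:50). Final mix: 1 μM TCCYP51, 50 μM [3H]-MDL in MOPS pH 7.4 with KCl, MgCl2, glycerol and an isocitrate/isocitrate dehydrogenase system. Inhibitors 1–100 μM, 5 min preincubation at 37°C, started with NADPH. Sterols by reverse-phase radio-HPLC. I/E2 is the inhibitor/enzyme molar ratio halving the initial rate.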

[2] = biological target: T1, Prostaglandin G/H synthase 2 (Mus musculus) (UniProt Q05769); experiment: Inhibitory potency at mouse COX2 assessed as molar ratio of drug to enzyme required to slow down the reaction twofold at 0.1 uM enzyme concentration
T1 sequence (whole entry): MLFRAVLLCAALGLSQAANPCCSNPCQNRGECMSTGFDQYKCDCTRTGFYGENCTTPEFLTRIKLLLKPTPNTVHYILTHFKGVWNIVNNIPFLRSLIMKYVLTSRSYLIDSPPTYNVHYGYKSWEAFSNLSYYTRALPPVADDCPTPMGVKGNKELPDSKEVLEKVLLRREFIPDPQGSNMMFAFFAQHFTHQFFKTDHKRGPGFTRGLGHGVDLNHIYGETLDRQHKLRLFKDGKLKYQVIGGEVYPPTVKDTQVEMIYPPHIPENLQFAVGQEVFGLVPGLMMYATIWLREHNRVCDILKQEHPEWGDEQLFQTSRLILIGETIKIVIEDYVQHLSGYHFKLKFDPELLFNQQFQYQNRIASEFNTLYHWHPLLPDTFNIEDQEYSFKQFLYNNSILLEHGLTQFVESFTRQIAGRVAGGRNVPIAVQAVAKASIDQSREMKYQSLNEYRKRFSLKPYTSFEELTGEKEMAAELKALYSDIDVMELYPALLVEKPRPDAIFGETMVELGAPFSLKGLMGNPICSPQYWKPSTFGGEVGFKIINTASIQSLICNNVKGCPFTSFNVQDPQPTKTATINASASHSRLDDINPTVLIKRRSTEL
Outline: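 Mouse cyclooxygenase-2 at 100 nM final concentration. Potency is expressed as the inhibitor/enzyme molar ratio giving a two-fold decrease in the initial rate of catalysis (I/E2).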

[3] = biological target: Sterol 14-alpha demethylase (Trypanosoma cruzi (strain CL Brener), UniProt Q7Z1V1); experiment: Binding affinity to Trypanosoma cruzi CYP51 expressed in Escherichia coli by spectral titration
Chain of Sterol 14-alpha demethylase (Q7Z1V1 whole entry): as the sequence (Q7Z1V1 whole entry, looked up) above

Trypanosoma cruzi [4] = experiment: Antitrypanosomal activity against Trypanosoma cruzi trypomastigotes in cardiomyocytes; assay type: functional, organism-based
Outline: (§1)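 Trypomastigotes (10^6) were pre-exposed for 30 min to inhibitor in DMSO (1–50 μM) or DMSO control. They then infected rat cardiomyocyte monolayers in triplicate at 10 parasites/cell for 2 h. Unbound parasites were removed and cells were grown in DMEM/10% FBS for 72 h. Parasites per 200 cells and % infection were counted on Giemsa-stained monolayers. Results are mean ± SD, with Student t test.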

Trypanosoma cruzi [5] = experiment: Antitrypanosomal activity against Trypanosoma cruzi amastigotes in cardiomyocytes; assay type: functional; outline: as §1
Trypanosoma cruzi [6] = experiment: Antitrypanosomal activity against Trypanosoma cruzi trypomastigotes in cardiomyocytes at 10 uM after 72 hrs; assay type: functional, organism-based; outline: as §1
Trypanosoma cruzi [7] = experiment: Antitrypanosomal activity against Trypanosoma cruzi trypomastigote in cardiomyocytes assessed as decrease in intracellular parasites at 20 uM after 72 hrs; assay type: functional, organism-based; outline: as §1
Trypanosoma cruzi [8] = experiment: Antitrypanosomal activity against Trypanosoma cruzi epimastigotes assessed as blocking of cellular sterol composition at 50 uM after 24 hrs

SMILES: COc1ccc2c(c1)c(CC(=O)Nc1ccccn1)c(C)n2C(=O)c1ccc(Cl)cc1
Ratio [1]: 11
Ratio [2]: 2.1
Kd [3]: 3300 nM

SMILES: CCC(C(=O)Nc1ccncc1)c1ccccc1 (stereo unspecified)
Ratio [1]: 10
Kd [3]: 440 nM

SMILES: O=C(Nc1ccncc1)C1c2ccccc2Oc2ccccc21
Ratio [1]: 14
Kd [3]: 750 nM

SMILES: COc1ccc2c(c1)c(CC(=O)NC(C)c1ccncc1)c(C)n2C(=O)c1ccc(Cl)cc1 (stereo unspecified)
Ratio [1]: 8.5
Ratio [2]: 1.7
Kd [3]: 370 nM

SMILES: COc1ccc2c(c1)c(CC(=O)Nc1ncccn1)c(C)n2C(=O)c1ccc(Cl)cc1
Ratio [1]: 15
Ratio [2]: 3.6

Ratio [1]: 7.7
Ratio [2]: < 1
SMILES: COc1ccc2c(c1)c(CC(=O)NCc1ccc(C(F)(F)F)nc1)c(C)n2C(=O)c1ccc(Cl)cc1

Ratio [1]: 4.2
Ratio [2]: < 1
SMILES: COc1ccc2c(c1)c(CC(=O)NCc1ccc(Cl)nc1)c(C)n2C(=O)c1ccc(Cl)cc1
Activity (Trypanosoma cruzi [4]): Dose-dependent effect
Activity (Trypanosoma cruzi [5]): Dose-dependent effect

SMILES: COc1ccc2c(c1)c(CC(=O)NCC(C)c1ccccc1)c(C)n2C(=O)c1ccc(Cl)cc1 (stereo unspecified)
Ratio [1]: < 1
Activity (Trypanosoma cruzi [6]): Active
Activity (Trypanosoma cruzi [7]): Active
Ratio [2]: > 40
Kd [3]: 150 nM

SMILES: CC1CCC(C(=O)NC(Cc2c[nH]c3ccccc23)C(=O)Nc2ccncc2)CC1 (stereo unspecified)
Activity (Trypanosoma cruzi [4]): Dose-dependent effect
Activity (Trypanosoma cruzi [5]): Dose-dependent effect

SMILES: COc1ccc2c(c1)c(CC(=O)NCCc1cccc(Cl)c1)c(C)n2C(=O)c1ccc(Cl)cc1
Ratio [1]: < 1
Activity (Trypanosoma cruzi [6]): Active
Activity (Trypanosoma cruzi [7]): Active
Ratio [2]: < 1
Kd [3]: 360 nM

SMILES: COc1ccc2c(c1)c(CC(=O)Nc1cccnc1)c(C)n2C(=O)c1ccc(Cl)cc1
Ratio [1]: 9.1
Ratio [2]: 2.1
Kd [3]: 290 nM

SMILES: COc1ccc2c(c1)c(CC(=O)NCc1ccncc1)c(C)n2C(=O)c1ccc(Cl)cc1
Ratio [1]: 10
Ratio [2]: 10
Kd [3]: 540 nM

SMILES: COc1ccc2c(c1)c(CC(=O)NCCc1cccnc1)c(C)n2C(=O)c1ccc(Cl)cc1
Ratio [1]: 6.3
Activity (Trypanosoma cruzi [4]): Dose-dependent effect
EC50 (Trypanosoma cruzi [5]; read-out: ED50 (the source's name)): < 1000 nM
Activity (Trypanosoma cruzi [8]): Active
Kd [3]: 2310 nM

SMILES: COc1ccc2c(c1)c(CC(=O)NCc1ccccn1)c(C)n2C(=O)c1ccc(Cl)cc1
Ratio [1]: 13
Activity (Trypanosoma cruzi [4]): Dose-dependent effect
Activity (Trypanosoma cruzi [5]): Dose-dependent effect
Ratio [2]: > 10
Kd [3]: 7600 nM
